Measurements taken from ChEMBL document CHEMBL1133465, “[Pro(3)]Dyn A(1-11)-NH(2): a dynorphin analogue with high selectivity for the kappa opioid receptor” (J Med Chem, 2000).

Key:
[1] = molecular target: T1, Kappa-type opioid receptor (Homo sapiens, UniProt P41145); experiment: Binding affinity of Opioid receptor kappa 1 to cloned human opioid receptor in CHO cell membrane.; assay type: cell-based
Procedure, shortened: (§1)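 Membranes from CHO cells stably expressing cloned human µ, δ or κ receptors in 50 mM Tris-HCl pH 7.8 with EGTA, MgCl2 and protease inhibitors. 50-100 µg protein with 1.0 nM [3H]diprenorphine, 60 min at room temperature. Filtered on PEI/BSA-treated GF/B and counted by scintillation. Nonspecific binding with 10 µM naloxone. Four-parameter one-site fit, Ki by Cheng-Prusoff.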

Cavia porcellus [2] = species: Cavia porcellus; experiment: Tested for antagonist activity in guinea pig ileum by (GPI) assay.; assay type: functional, organism-based
Procedure, shortened: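 Electrically evoked contractions of guinea pig ileum. Ke calculated from IC50 of reference agonist (U50,488 or [D-Ala3]Dyn A(1-11)-NH2), measured with and without a fixed concentration of antagonist.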

[3] = Tested for maximum agonist response at concentration 10 uM, relative to that with standard agonist U50,488.; assay type: functional
Procedure, shortened: (§2)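 κ-expressing CHO membranes (50-150 µg) in 50 mM Tris HCl pH 7.8 with 80-100 pM [35S]GTPγS, 30 µM GDP, 100 mM NaCl and 5.0 mM MgCl2, 1 h at 30 °C. Filtered and counted. Agonist concentration series gave EC50 by nonlinear regression. Maximal response at 10 µM expressed relative to U50,488 set as 100%.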

Mu-type opioid receptor = Mu-type opioid receptor (Homo sapiens, UniProt P35372); experiment: Binding affinity towards cloned human Opioid receptor mu 1 in CHO cell membranes.; assay type: cell-based; procedure, shortened: as §1
Chain of Mu-type opioid receptor (P35372 whole entry): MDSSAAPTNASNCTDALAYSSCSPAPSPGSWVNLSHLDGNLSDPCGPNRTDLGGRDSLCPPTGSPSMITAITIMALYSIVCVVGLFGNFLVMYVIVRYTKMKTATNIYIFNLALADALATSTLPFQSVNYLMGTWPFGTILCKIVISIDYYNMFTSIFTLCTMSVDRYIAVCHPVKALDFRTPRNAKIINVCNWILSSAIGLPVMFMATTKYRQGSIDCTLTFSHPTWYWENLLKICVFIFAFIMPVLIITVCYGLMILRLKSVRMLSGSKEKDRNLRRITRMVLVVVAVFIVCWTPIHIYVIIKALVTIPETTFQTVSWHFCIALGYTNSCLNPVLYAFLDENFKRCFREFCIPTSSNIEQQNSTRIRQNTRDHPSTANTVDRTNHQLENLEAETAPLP

[4] = molecular target: T1, Kappa-type opioid receptor; experiment: Binding affinity towards cloned human Opioid receptor kappa 1 in CHO cell membranes.; assay type: cell-based
[5] = molecular target: T2, Delta-type opioid receptor (Homo sapiens, UniProt P41143); experiment: (§3) Binding affinity towards cloned human Opioid receptor delta 1 in CHO cell membranes.; assay type: cell-based
T2 sequence (P41143 whole entry): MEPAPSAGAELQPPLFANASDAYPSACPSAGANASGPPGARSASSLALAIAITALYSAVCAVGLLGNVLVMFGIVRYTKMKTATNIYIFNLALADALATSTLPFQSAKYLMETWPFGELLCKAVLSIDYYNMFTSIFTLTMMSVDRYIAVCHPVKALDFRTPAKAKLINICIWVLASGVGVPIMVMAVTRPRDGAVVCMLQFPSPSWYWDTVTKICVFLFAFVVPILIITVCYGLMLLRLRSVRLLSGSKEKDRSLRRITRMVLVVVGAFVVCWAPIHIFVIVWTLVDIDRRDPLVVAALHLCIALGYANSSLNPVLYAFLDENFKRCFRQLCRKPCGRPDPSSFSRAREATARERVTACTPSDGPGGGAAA
Procedure, shortened: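 Membranes from CHO cells stably expressing cloned human δ receptor; 50-100 µg protein. […] Nonspecific binding with 10 µM naloxone. Filter-bound counts; Ki via Cheng-Prusoff from a one-site fit.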

[6] = molecular target: T1, Kappa-type opioid receptor; experiment: Human kOpioid receptor kappa 1 mediated stimulation of [35S]- GTPgammaS binding in CHO cells (Agonist potency).; assay type: cell-based
Procedure, shortened: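 Human κ-CHO membranes (50-150 µg) with 80-100 pM [35S]GTPγS, 30 µM GDP and 100 mM NaCl in Tris-HCl pH 7.8; 1 h at 30 °C, then filtration and counting. EC50 from a nonlinear fit of an agonist concentration series. Maximal response at 10 µM expressed relative to U50,488 (100%).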

Cavia porcellus [7] = species: Cavia porcellus; experiment: Tested for agonist or antagonist properties in guinea pig ileum by (GPI) assay.
[8] = Antagonist activity determined in the [35S]GTP-gamma-S, binding assay relative to 50 nM U50,488; assay type: functional
[9] = molecular target: T2, Delta-type opioid receptor; experiment: as §3; assay type: cell-based; procedure, shortened: as §1; remark: listed apart in the source
[10] = Antagonist activity determined in the [35S]GTP-gamma-S, binding assay relative to 25 nM [D-Ala3] Dyn A (1-11)-NH2.; assay type: functional
[11] = molecular target: T1, Kappa-type opioid receptor; experiment: Binding affinity at Opioid receptor kappa 1 by to cloned human opioid receptors expressed in CHO cell membranes
Procedure, shortened: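 Membranes from CHO cells stably expressing cloned human κ receptor; 50-100 µg protein in 50 mM Tris-HCl pH 7.8 with EGTA, MgCl2 and protease inhibitors. […] Nonspecific binding with 10 µM naloxone. Filtration and scintillation counting; Ki by Cheng-Prusoff.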

Cavia porcellus [12] = species: Cavia porcellus; experiment: Antagonist activity determined in the guinea pig assay against [D-Ala3] Dyn A (1-11)-NH2 at 1 uM; assay type: functional
Procedure, shortened: (§4)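 Electrically stimulated guinea pig ileum. Antagonist held at a fixed concentration of 1 µM. IC50 of the reference agonist (U50,488 or [D-Ala3]Dyn A(1-11)-NH2, as the line names) was measured with and without antagonist. Ke was calculated from the shift.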

Cavia porcellus [13] = species: Cavia porcellus; experiment: Antagonist activity determined in the guinea pig assay against U50,488 at 1 uM; assay type: functional; procedure, shortened: as §4
[14] = molecular target: T1, Kappa-type opioid receptor; experiment: Human Opioid receptor kappa 1 mediated stimulation of [35S]- GTPgammaS binding in CHO cells (Agonist potency).; assay type: cell-based; procedure, shortened: as §2
Cavia porcellus [15] = species: Cavia porcellus; experiment: Tested for agonist or antagonist properties in guinea pig ileum a (GPI) assay.; assay type: functional, organism-based

T1 sequence (P41145 whole entry): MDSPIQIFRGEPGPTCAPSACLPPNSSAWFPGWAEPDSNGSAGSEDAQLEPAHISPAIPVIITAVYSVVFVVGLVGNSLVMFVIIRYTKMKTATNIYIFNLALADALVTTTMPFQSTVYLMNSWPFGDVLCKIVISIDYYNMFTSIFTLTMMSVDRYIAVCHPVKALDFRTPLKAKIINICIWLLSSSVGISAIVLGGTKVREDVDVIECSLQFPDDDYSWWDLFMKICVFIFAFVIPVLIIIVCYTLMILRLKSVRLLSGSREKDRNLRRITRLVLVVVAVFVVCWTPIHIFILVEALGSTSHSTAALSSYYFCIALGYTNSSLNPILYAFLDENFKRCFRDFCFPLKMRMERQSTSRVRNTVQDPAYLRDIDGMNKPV

Compound	Ki (Mu-type opioid receptor) [nM]	Ki [4] [nM]	IC50 [8] [nM]	Ki [9] [nM]	further results
CC[C@@H](C)[C@@H](NC(=O)CNC(=O)[C@@H](N)Cc1ccc(O)cc1)C(=O)N[C@@H](Cc1ccccc1)C(=O)N[C@@H](CC(C)C)C(=O)N[C@@H](CCCN=C(N)N)C(=O)N[C@@H](CCCN=C(N)N)C(=O)N[C@H](C(=O)N[C@@H](CCCN=C(N)N)C(=O)N1CCC[C@H]1C(=O)N[C@@H](CCCCN)C(N)=O)[C@@H](C)CC					Ki [1]: 55 nM
CC[C@H](C)[C@H](NC(=O)[C@H](CCCN=C(N)N)NC(=O)[C@H](CCCN=C(N)N)NC(=O)[C@H](CC(C)C)NC(=O)[C@H](Cc1ccccc1)NC(=O)CNC(=O)CNC(=O)[C@@H](N)Cc1ccc(O)cc1)C(=O)N[C@@H](CCCN=C(N)N)C(=O)N1CCC[C@H]1C(=O)N[C@@H](CCCCN)C(N)=O	7.6	0.074			IC50 (Cavia porcellus [2]): 0.376 nM; Max agonist response [3]: 73%; Ki [5]: 2.9 nM; EC50 [6]: 0.74 nM
CC[C@H](C)[C@H](NC(=O)[C@H](CCCN=C(N)N)NC(=O)[C@H](CCCN=C(N)N)NC(=O)[C@H](CC(C)C)NC(=O)[C@H](Cc1ccccc1)NC(=O)[C@@H](C)NC(=O)CNC(=O)[C@@H](N)Cc1ccc(O)cc1)C(=O)N[C@@H](CCCN=C(N)N)C(=O)N1CCC[C@H]1C(=O)N[C@@H](CCCCN)C(N)=O					IC50 (Cavia porcellus [7]): 2.38 nM
CC[C@H](C)[C@H](NC(=O)[C@H](CCCNC(=N)N)NC(=O)[C@H](CCCNC(=N)N)NC(=O)[C@H](CC(C)C)NC(=O)[C@H](Cc1ccccc1)NC(=O)CNC(=O)[C@@H]1CCCN1C(=O)[C@@H](N)Cc1ccc(O)cc1)C(=O)N[C@@H](CCCNC(=N)N)C(=O)N1CCC[C@H]1C(=O)N[C@@H](CCCCN)C(N)=O	3200	94	760	6800	
CC[C@H](C)[C@H](NC(=O)[C@H](CCCN=C(N)N)NC(=O)[C@H](CCCN=C(N)N)NC(=O)[C@H](CC(C)C)NC(=O)[C@H](Cc1ccccc1)NC(=O)[C@@H]1CCCN1C(=O)CNC(=O)[C@@H](N)Cc1ccc(O)cc1)C(=O)N[C@@H](CCCN=C(N)N)C(=O)N1CCC[C@H]1C(=O)N[C@@H](CCCCN)C(N)=O	5700	2.7	380	8800	IC50 [10]: 1400 nM; Ki [11]: 7.5 nM
CC[C@H](C)[C@H](NC(=O)[C@H](CCCN=C(N)N)NC(=O)[C@H](CCCN=C(N)N)NC(=O)[C@H](CC(C)C)NC(=O)[C@H](Cc1ccccc1)NC(=O)CNC(=O)[C@H]1CCCN1C(=O)[C@@H](N)Cc1ccc(O)cc1)C(=O)N[C@@H](CCCN=C(N)N)C(=O)N1CCC[C@H]1C(=O)N[C@@H](CCCCN)C(N)=O	1700	65	940	3900	
Oc1ccc2c3c1O[C@H]1c4[nH]c5c(c4C[C@@]4(O)[C@@H](C2)N(CC2CC2)CC[C@]314)C[C@@]1(O)[C@H]2Cc3ccc(O)c4c3[C@@]1(CCN2CC1CC1)[C@H]5O4 [NORBINALTORPHIMINE]			4.6		IC50 [10]: 4.7 nM; Ke (Cavia porcellus [12]): 0.572 nM; Ke (Cavia porcellus [13]): 0.357 nM
CC[C@H](C)[C@H](NC(=O)[C@H](CCCNC(=N)N)NC(=O)[C@H](CCCNC(=N)N)NC(=O)[C@H](CC(C)C)NC(=O)[C@H](Cc1ccccc1)NC(=O)[C@@H](C)NC(=O)CNC(=O)[C@@H](N)Cc1ccc(O)cc1)C(=O)N[C@@H](CCCNC(=N)N)C(=O)N1CCC[C@H]1C(=O)N[C@@H](CCCCN)C(N)=O	67	0.15			EC50 [14]: 6.1 nM
CC[C@H](C)[C@H](NC(=O)[C@H](CCCN=C(N)N)NC(=O)[C@H](CCCN=C(N)N)NC(=O)[C@H](CC(C)C)NC(=O)[C@H](Cc1ccccc1)NC(=O)[C@H]1CCCN1C(=O)CNC(=O)[C@@H](N)Cc1ccc(O)cc1)C(=O)N[C@@H](CCCN=C(N)N)C(=O)N1CCC[C@H]1C(=O)N[C@@H](CCCCN)C(N)=O	8300	160	2200	7100	
CCC[C@H](NC(=O)[C@H](Cc1ccccc1)NC(=O)CNC(=O)CNC(=O)[C@H](Cc1ccc(O)cc1)NCc1ccccc1)C(=O)N[C@@H](CCCN=C(N)N)C(=O)N[C@@H](CCCN=C(N)N)C(=O)N[C@H](C(=O)N[C@@H](CCCN=C(N)N)C(=O)N1CCCC1C(=O)N[C@@H](CCCCN)C(N)=O)[C@@H](C)CC (stereo in doubt)					IC50 (Cavia porcellus [15]): 990 nM
